Measurements taken from ChEMBL document CHEMBL1141340, “Protein phosphatase inhibitors isolated from Spongia irregularis collected in Papua New Guinea” (J Nat Prod, 2007).
Calls of active or inactive are those of the source. No cut-off for these calls is given here.

Key:
[1] = Inhibition of calcineurin
[2] = Inhibition of PP2A
In short: (§1)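 Enzyme source was purified catalytic subunits of protein phosphatases PP-1 and PP-2A. Results are reported as IC50.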

[3] = Inhibition of PP1c; in short: as §1

Row | Compound | IC50 [1] | IC50 [2] | IC50 [3] | Activity [1]
1 | CC1=CCCC(C)(C)C1CC/C(C)=C/CCC(CCCc1ccoc1)COP(O)(O)=S (stereo unspecified) | 70 µM | – | – | –
2 | C[C@@H]1CC[C@@H]2C(=CCCC2(C)C)[C@]1(C)CCC(CCCc1ccoc1)COP(=O)(O)O (stereo partly specified) | 230 µM | – | 36 µM | –
3 | C[C@@H]1CC[C@@H]2C(=CCCC2(C)C)[C@]1(C)CCC(CCCc1ccoc1)COS(=O)(=O)O (stereo partly specified) | 69 µM | 140 µM | 64 µM | –

Other lines, results leading:

Row | IC50 [1] | IC50 [2] | IC50 [3] | Activity [1] | Compound
4 | 59 µM | – | – | – | CC(C)CCN1CC=C(CCCC(CC[C@@]2(C)C3=CCCC(C)(C)[C@@H]3CC[C@H]2C)COS(=O)(=O)O)C1=O (stereo partly specified) [IREGULARASULFATE]
5 | 66 µM | 130 µM | 71 µM | – | CC1=CCCC(C)(C)C1CC/C(C)=C/CCC(CCCc1ccoc1)COS(=O)(=O)O (stereo unspecified) [HIPPOSULFATE C]
6 | – | – | – | inactive | CC1=CCCC(C)(C)C1CC/C(C)=C/CCC(CO)CCCc1ccoc1 (stereo unspecified)
